H69AR growth 86K: blocks growth of human H69AR lung tumor cells; AID 598; H69AR lung tumor viability, ATP luminescence, 72 h; stronger effect = lower value; 85,000 tested, 6% active; viability, % at 10 µM;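 active = viability at or below 40%; inactive = viability above 40%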;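 note: multidrug resistant small cell line overexpressing MRP-1 efflux transporter; 100% = mean luminescence of untreated control wells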
Lung fibro prol: blocks proliferation of human lung fibroblasts. LL 47 human lung fibroblast viability, ATP luminescence; stronger effect = lower value. AID 719. 85,000 tested, 1.1% active. viability, % at 10 µM;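 active = viability at or below 50% in the single dose screen; inactive = viability above 50%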;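 note: compound exposure lasted 72 h before the ATP readout; 100% = median luminescence of untreated cell-only wells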
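test system = LL 47 human lung fibroblasts | amount = 1,150 fibroblasts seeded per well | medium = 15% FBS in IMEM | times = overnight cell rest, 72 h compound treatment at 37 °C | measured by = CellTiter-Glo luminescence measuring cellular ATP | read-out = viability percentage against median untreated-cell control | benchmarks = cell-only wells, no compound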
HUVEC prolif 384: human endothelial cell proliferation inhibition; HUVEC proliferation, CellTiter-Glo luminescence, 72 h; stronger effect = lower value; viability, % at 10 µM (by protocol); 86,000 tested, 1.1% active;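 active = viability at or below 30%; inactive = viability above 30%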;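 note: 100% = median luminescence of DMSO-only cell control wells on each plate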
PTEN del growth: growth suppressors of cells with PTEN tumor suppressor deletion; HCT116 PTEN-null viability, CellTiter-Glo, 60 h; stronger effect = lower value; viability, % at 10 µM; 140,000 tested, 1.2% active; AID 827;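 active = viability at or below a set limit, 4 SD under the median of all tested compounds, cut at about 3.7% in these data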;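 note: PTEN knockout HCT116 line with beta catenin targeted HCT116 as companion control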
bCat KO growth: beta-catenin-lacking colon tumor cell growth suppression; viability, % at 10 µM; 140,000 tested, 1.5% active; HCT116 beta-catenin knockout viability, CellTiter-Glo, 60 h; stronger effect = lower value; AID 818;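 active = viability at or under a set limit, the compound median less 4 SD, cut at about 6% in these data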;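 note: 0% = Hyamine 1622 control at 20 µM and 100% = untreated cell control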
The depositor's hits bear a star; · = not tested or not shown. This excerpt belongs to a sample that is enriched for hits.

SMILES | H69AR growth 86K | Lung fibro prol | HUVEC prolif 384 | PTEN del growth | bCat KO growth
COc1ccc(/C(O)=C/c2nc3ccccc3n(-c3ccccc3)c2=O)cc1 | 23* | 96 | 65 | 70 | 82
CCCC1OC23CCCCC2C(C#N)(C(=N)O3)C1(C#N)C#N (stereo not drawn) | 22* | 74 | 83 | 101 | 106
N=C(N)c1ccc(OCCCCCOc2ccc(C(=N)N)cc2)cc1 | · | · | · | 32 | 36
CCCCCCCOC(=O)C1=C(C)Nc2ncnn2C1c1cccs1 (stereo not drawn) | 82 | 77 | 63 | 74 | 60
C=CCN1C(c2ccc(OCC)cc2)=CS/C1=C(\C#N)c1nnc2n1CCCCC2 | 34* | 100 | 68 | 66 | 60
Cc1ccc2c(c1)C(c1ccncc1)=NNC(c1ccc(C(C)C)cc1)=N2 | · | · | · | 72 | 86
O=C(CNc1cc(S(=O)(=O)N2CCCC2)ccc1OCC(F)(F)F)Nc1cccc(C(F)(F)F)c1 | · | · | · | 46 | 48
CCOc1cnn(-c2cc(Oc3ccc(C)cc3)ncn2)c(=O)c1Cl | · | · | · | 90 | 88
c1ccc2[nH]c(CN3CCN(c4ncnc5c4oc4ccccc45)CC3)nc2c1 | 7.1* | 96 | 87 | 76 | 77
CCCCCOc1ccc(C(=O)NCC(=O)NCC(=O)OCC)cc1 | 25* | 83 | 56 | 36 | 36
COc1ccc(NC(=O)C(Sc2nnc(-c3ccncc3)n2-c2ccccc2C)c2ccccc2)cc1Cl (stereo not drawn) | · | · | · | 61 | 61
O=C(c1ccc(S(=O)(=O)c2ccccc2Cl)c([N+](=O)[O-])c1)N1CCN(Cc2ccccc2)CC1 | · | · | · | 9 | 4.9*
CCOc1ccc(CCNC(=O)COC(=O)c2nc3nc(C)cc(C)n3n2)cc1OCC | · | · | · | 91 | 91
CC(C)OC(=O)c1nn2c(C(F)(F)F)cc(-c3ccco3)nc2c1Cl | 83 | 93 | 91 | 94 | 91
CCOC(=O)c1sc(NC(=O)c2ccc(S(=O)(=O)N3CCCCC3)cc2)nc1-c1ccccc1 | · | · | · | 46 | 53
Cc1cc(NC(=O)c2c(F)cccc2Cl)n(-c2nc3ccccc3[nH]2)n1 | 28* | 79 | 59 | 16 | 21
CCOC(=O)N1CCC(c2cc(=O)n3[nH]c(C)c(-c4ccc(F)cc4)c3n2)CC1 | 96 | 84 | 6.4* | 46 | 25
Cc1cc2c(N)cccc2nn1 | 94 | 108 | 104 | 101 | 97
COC(=O)Cn1c(=NC(=O)C2COc3ccccc3O2)sc2cc(S(N)(=O)=O)ccc21 (stereo not drawn) | · | · | · | 96 | 83
Cc1occc1-c1nnc(SCC(=O)NCc2cccs2)n1-c1ccc(F)cc1 | 69 | 104 | 29* | 90 | 91
O=C1CN(C(=O)c2ccccc2)c2ccccc2N1 | 83 | 108 | 105 | 101 | 96
Cc1ccc(SC(=O)COc2ccccc2C)cc1 | 1.7* | 94 | 73 | · | 90
COCc1cc(C)nc(Nc2ccccc2C)c1C#N | 98 | 84 | 91 | 97 | 92
CCOC(=O)C1=C(CSc2nc3ccccc3s2)NC(=O)NC1c1cc(C)ccc1C (stereo not drawn) | · | · | · | 64 | 62
CCOC(=O)C1=C(C)N=c2s/c(=C\c3ccc(OC(C)=O)c(OCC)c3)c(=O)n2C1/C=C/c1ccccc1 (stereo not drawn) | · | · | · | 29 | 44
SMILES | H69AR growth 86K | Lung fibro prol | HUVEC prolif 384 | PTEN del growth | bCat KO growth
O=C(NC1CCS(=O)(=O)C1)c1c(NC(=O)C2COc3ccccc3O2)sc2c1CCCC2 (stereo not drawn) | 23* | 102 | 85 | 16 | 13
Nc1c(C(=O)Nc2ccc3c(c2)OCCO3)nnn1CCc1ccccc1 | 37* | 41* | 63 | 30 | 40
C/C(CC(C)(C)C1CCCCC1)=N\NC(N)=S | 24* | 75 | 59 | 13 | 4.6*
N#C/C(=C/c1ccc(-c2ccc(S(N)(=O)=O)cc2)o1)C(=O)Nc1ccccc1 | · | · | · | 80 | 72
CCOCc1c(C(=O)OCC(=O)Nc2ccc(C)c(S(=O)(=O)N(C)C)c2)oc2ccccc12 | · | · | · | 93 | 84
O=c1c2c(nc3c(-c4cccc(Br)c4)c[nH]n13)CCCC2 | 20* | 59 | 45 | 8 | 15
COc1ccc(/C=N/NS(=O)(=O)c2ccccc2)cc1OS(=O)(=O)c1ccc(C)cc1 | · | · | · | 18 | 11
O=S(=O)(Nc1ccc(S(=O)(=O)Nc2nccs2)cc1)c1ccc2c(c1)OCCO2 | · | · | · | 107 | 90
CCOC(=O)c1c(N2C(=O)Nc3cc(Cl)c(Cl)cc3N2O)sc2c1CCCCC2 | · | · | · | 103 | 99
Cc1ccc(-c2nnc(SCC(=O)NC3CCS(=O)(=O)C3)nc2-c2ccc(C)cc2)cc1 (stereo not drawn) | · | · | · | 85 | 91
CCn1ncc(Br)c1C(=O)Nc1ccc(C(=O)OC(C)C)cc1 | 100 | 110 | 104 | 91 | 97
COc1ccc(NC(=O)COC(=O)CCCOc2ccc(Cl)cc2Cl)cc1Cl | · | · | · | 95 | 92
COc1cc(Nc2ccc(C)cc2)c([N+](=O)[O-])nc1[N+](=O)[O-] | 6.2* | 39* | 42 | 21 | 23
Cc1ccc(NC(=O)c2cc(NC(=O)c3ccco3)ccc2N2CCCCC2)cc1 | 26* | 48* | 68 | 75 | 70
COc1ccccc1NC(=O)c1c(Nc2ccccc2F)sc(C(=O)Nc2cccc(Cl)c2)c1N | · | · | · | 87 | 89
O=S(=O)(Nc1cc(Sc2cccc3cccnc23)c(O)c2ccccc12)c1ccc(F)cc1 | · | · | · | 1.4* | 1.3*
CCNC(=O)N1CCOCC1 | 103 | 97 | 99 | 99 | 98
COc1ccc(NC(=O)C2CC(=O)N(C)C(=Nc3ccc4c(c3)OCO4)S2)cc1 (stereo not drawn) | 30* | 88 | 72 | 49 | 71
CC1CC(C)CN(CC(=O)N2CCCc3c2c(=O)oc2ccc(OCc4ccccc4)cc32)C1 (stereo not drawn) | 90 | 95 | 80 | 13 | 3.5*
Cc1cccc(S(=O)(=O)c2c(N)n(/N=C/c3cccnc3)c3nc4ccccc4nc23)c1 | 33* | 63 | 76 | 61 | 51
O=C(Nc1nc2ccc(S(=O)(=O)N3CCCC3)cc2s1)C1CCCCC1 | 23* | 47* | 41 | 19 | 16
COC(=O)c1ccccc1NS(=O)(=O)c1cn(C)c(=O)n(C)c1=O | 98 | 101 | 94 | 107 | 92
COC(=O)C1CCCN1S(=O)(=O)c1ccc2ccccc2c1 (stereo not drawn) | 33* | 90 | 100 | 54 | 58
CCOc1ccc(N2C(=O)c3ccc(C(=O)OCc4c(C)noc4C)cc3C2=O)cc1 | 36* | 72 | 42 | 98 | 99
COc1ccc(NS(=O)(=O)c2cc(OC)ccc2NC(=O)c2cc(C)oc2C)cc1 | 21* | 67 | 56 | 27 | 22
SMILES | H69AR growth 86K | Lung fibro prol | HUVEC prolif 384 | PTEN del growth | bCat KO growth
CC(=O)/C=C1\SC(CC(=O)O)C(=O)N1c1ccccc1 (stereo not drawn) | · | · | · | 105 | 101
Cc1ccc(S(=O)(=O)/C(C#N)=C/c2c(Oc3ccc(Cl)cc3)nc3c(C)cccn3c2=O)cc1 | · | · | · | 2.0* | 2.7*
CCc1ccc2nc3nc(C)cc(C)c3c(N)c2c1 | · | · | · | 3.2* | 4.0*
CCN1CCCC1CN(Cc1cc2ccc(C)cc2[nH]c1=O)C(=S)Nc1cccc(OC)c1 (stereo not drawn) | · | · | · | 2.5* | 3.5*
CCOc1cc(CNC2CCCC2)cc(Cl)c1OCc1ccc(F)cc1 | · | · | · | 0.9* | 0.9*
O=C(NCc1ccccc1)c1c(O)c2cccc3c2n(c1=O)CCC3 | 73 | 96 | 97 | 55 | 58
Cc1ccc(C(=O)CSC2=C(C#N)C(c3ccco3)C3=C(CCCC3=O)N2)cc1 (stereo not drawn) | 19* | 60 | 50 | 18 | 19

Screening results: PubChem, SRMLSC
